Assay results taken from ChEMBL document CHEMBL1126705, “16 beta-([18F]fluoro)estrogens: systematic investigation of a new series of fluorine-18-labeled estrogens as potential imaging agents for estrogen-receptor-positive breast tumors” (J Med Chem, 1993).

What was measured:
Rattus norvegicus [1] = experiment: Tested in vivo for the biodistribution in rat uterus/blood at 1 hour after intravenous dose of 50 microCi of the drug and 15 ug of estradiol; type: ADME, organism-based
How it was run: (§1)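 Female Sprague-Dawley rats, 25 days old (~40–53 g), ether-anesthetized, given the 18F-labeled estrogen iv via femoral vein in 10% ethanol saline. […] Others were sacrificed by decapitation at 1 or 3 h. Blood and organs were excised, weighed and gamma counted as % injected dose/g, mean ± SD, typically n = 5 (4–6).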

Rattus norvegicus [2] = experiment: Tested in vivo for the biodistribution in rat uterus/muscle after 3 hours following an intravenous dose of 50 microCi of drug in 10%ethanol saline; type: ADME, organism-based, Muscle tissue; how it was run: as §1
Rattus norvegicus [3] = experiment: Tested in vivo for the biodistribution in rat uterus/muscle at 1 hour after intravenous dose of 50 microCi of drug in 10%ethanol saline; type: ADME, organism-based, Muscle tissue; how it was run: as §1
Rattus norvegicus [4] = experiment: Tested in vivo for the biodistribution in rat uterus/muscle at 1 hour after intravenous dose of 50 microCi of the drug and 15 ug of estradiol; type: ADME, organism-based, Muscle tissue; how it was run: as §1
Rattus norvegicus [5] = experiment: Tested in vivo for the biodistribution in blood of female rat after 3 hours following an intravenous dose of 50 microCi of drug in 10%ethanol saline; type: ADME, organism-based
How it was run: (§2)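 Ether-anesthetized 25-day-old female Sprague-Dawley rats (~40–53 g) got the [18F] tracer in 10% ethanol saline via femoral vein. Rats were decapitated at 1 or 3 h, and blood and organs were weighed and gamma-counted. Values are % injected dose/g as mean ± SD, n = 5 per time point.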

Rattus norvegicus [6] = experiment: Tested in vivo for the biodistribution in rat bone at 1 hour after intravenous dose of 50 microCi of drug in 10%ethanol saline; type: ADME, organism-based, Bone element; how it was run: as §2
Rattus norvegicus [7] = experiment: Tested in vivo for the biodistribution in rat bone at 1 hour after intravenous dose of 50 microCi of the drug and 15 ug of estradiol; type: ADME, organism-based, Bone element
Rattus norvegicus [8] = experiment: Tested in vivo for the biodistribution in rat ovaries after 3 hours following an intravenous dose of 50 microCi of drug in 10%ethanol saline; type: ADME, organism-based, Female gonad
How it was run: (§3)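 Immature (25-day-old) female Sprague-Dawley rats, ether-anesthetized, given the fluorine-18-labeled estrogen by femoral vein injection in 10% ethanol saline. […] Other groups were killed by decapitation at 1 or 3 h. Blood and organs were weighed and gamma-counted. Data are % injected dose/g, mean ± SD, typically n = 5 per group.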

Rattus norvegicus [9] = experiment: Tested in vivo for the biodistribution in rat ovaries at 1 hour after intravenous dose of 50 microCi of drug in 10%ethanol saline; type: ADME, organism-based, Female gonad; how it was run: as §3
Rattus norvegicus [10] = experiment: Tested in vivo for the biodistribution in rat ovaries at 1 hour after intravenous dose of 50 microCi of the drug and 15 ug of estradiol; type: ADME, organism-based, Female gonad; how it was run: as §3
Rattus norvegicus [11] = experiment: Tested in vivo for the biodistribution in rat muscle after 3 hours following an intravenous dose of 50 microCi of drug in 10%ethanol saline; type: ADME, organism-based, Muscle tissue; how it was run: as §3
Rattus norvegicus [12] = experiment: Tested in vivo for the biodistribution in rat muscle at 1 hour after intravenous dose of 50 microCi of drug in 10%ethanol saline; type: ADME, organism-based, Muscle tissue; how it was run: as §3
Rattus norvegicus [13] = experiment: Tested in vivo for the biodistribution in rat muscle at 1 hour after intravenous dose of 50 microCi of the drug and 15 ug of estradiol; type: ADME, organism-based, Muscle tissue; how it was run: as §3
Rattus norvegicus [14] = experiment: Tested in vivo for the biodistribution in rat thymus after 3 hours following an intravenous dose of 50 microCi of drug in 10%ethanol saline; type: ADME, organism-based; how it was run: as §3
Rattus norvegicus [15] = experiment: Tested in vivo for the biodistribution in rat thymus at 1 hour after intravenous dose of 50 microCi of drug in 10%ethanol saline; type: ADME, organism-based; how it was run: as §3
Rattus norvegicus [16] = experiment: Tested in vivo for the biodistribution in rat thymus at 1 hour after intravenous dose of 50 microCi of the drug and 15 ug of estradiol; type: ADME, organism-based; how it was run: as §3
Rattus norvegicus [17] = experiment: Tested in vivo for the biodistribution in rat uterus after 3 hours following an intravenous dose of 50 microCi of drug in 10%ethanol saline; type: ADME, organism-based; how it was run: as §3
Rattus norvegicus [18] = experiment: Tested in vivo for the biodistribution in rat uterus at 1 hour after intravenous dose of 50 microCi of drug in 10%ethanol saline; type: ADME, organism-based; how it was run: as §1
Rattus norvegicus [19] = experiment: Tested in vivo for the biodistribution in rat uterus at 1 hour after intravenous dose of 50 microCi of the drug and 15 ug of estradiol; type: ADME, organism-based; how it was run: as §1
Rattus norvegicus [20] = experiment: Tested in vivo for the biodistribution in rat uterus/blood after 3 hours following an intravenous dose of 50 microCi of drug in 10%ethanol saline; type: ADME, organism-based; how it was run: as §1
Rattus norvegicus [21] = experiment: Tested in vivo for the biodistribution in blood of female rat at 1 hour after intravenous dose of 50 microCi of drug in 10%ethanol saline; type: ADME, organism-based; how it was run: as §2
Rattus norvegicus [22] = experiment: Tested in vivo for the biodistribution in blood of female rat at 1 hour after intravenous dose of 50 microCi of the drug and 15 u g of estradiol; type: ADME, organism-based
Rattus norvegicus [23] = experiment: Tested in vivo for the biodistribution in rat bone after 3 hours following an intravenous dose of 50 microCi of drug in 10%ethanol saline; type: ADME, organism-based, Bone element; how it was run: as §2
Rattus norvegicus [24] = experiment: Tested in vivo for the biodistribution in rat fat at 1 hour after intravenous dose of 50 microCi of drug in 10%ethanol saline; type: ADME, organism-based, Adipose tissue; how it was run: as §2
Rattus norvegicus [25] = experiment: Tested in vivo for the biodistribution in rat fat at 1 hour after intravenous dose of 50 microCi of the drug and 15 ug of estradiol; type: ADME, organism-based, Adipose tissue
Rattus norvegicus [26] = experiment: Tested in vivo for the biodistribution in rat kidney after 3 hours following an intravenous dose of 50 microCi of drug in 10%ethanol saline; type: ADME, organism-based; how it was run: as §2
Rattus norvegicus [27] = experiment: Tested in vivo for the biodistribution in rat kidney at 1 hour after intravenous dose of 50 microCi of drug in 10%ethanol saline; type: ADME, organism-based; how it was run: as §2
Rattus norvegicus [28] = experiment: Tested in vivo for the biodistribution in rat kidney at 1 hour after intravenous dose of 50 microCi of the drug and 15 u g of estradiol; type: ADME, organism-based; how it was run: as §3
Rattus norvegicus [29] = experiment: Tested in vivo for the biodistribution in rat liver after 3 hours following an intravenous dose of 50 microCi of drug in 10%ethanol saline; type: ADME, organism-based; how it was run: as §3
Rattus norvegicus [30] = experiment: Tested in vivo for the biodistribution in rat liver at 1 hour after intravenous dose of 50 microCi of drug in 10%ethanol saline; type: ADME, organism-based; how it was run: as §3
Rattus norvegicus [31] = experiment: Tested in vivo for the biodistribution in rat liver at 1 hour after intravenous dose of 50 microCi of the drug and 15 u g of estradiol; type: ADME, organism-based; how it was run: as §3
[32] = Partition coefficient (logP); type: physicochemical; conditions: octanol/water
How it was run: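 Octanol/water log P estimated from log k'w measured by reversed-phase HPLC (Minick method) on a C8 silica column.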

[33] = biological target: T1, Alpha-fetoprotein (Rattus norvegicus) (UniProt P02773); experiment: Relative binding affinity for Alphafetoprotein
T1 sequence (whole entry): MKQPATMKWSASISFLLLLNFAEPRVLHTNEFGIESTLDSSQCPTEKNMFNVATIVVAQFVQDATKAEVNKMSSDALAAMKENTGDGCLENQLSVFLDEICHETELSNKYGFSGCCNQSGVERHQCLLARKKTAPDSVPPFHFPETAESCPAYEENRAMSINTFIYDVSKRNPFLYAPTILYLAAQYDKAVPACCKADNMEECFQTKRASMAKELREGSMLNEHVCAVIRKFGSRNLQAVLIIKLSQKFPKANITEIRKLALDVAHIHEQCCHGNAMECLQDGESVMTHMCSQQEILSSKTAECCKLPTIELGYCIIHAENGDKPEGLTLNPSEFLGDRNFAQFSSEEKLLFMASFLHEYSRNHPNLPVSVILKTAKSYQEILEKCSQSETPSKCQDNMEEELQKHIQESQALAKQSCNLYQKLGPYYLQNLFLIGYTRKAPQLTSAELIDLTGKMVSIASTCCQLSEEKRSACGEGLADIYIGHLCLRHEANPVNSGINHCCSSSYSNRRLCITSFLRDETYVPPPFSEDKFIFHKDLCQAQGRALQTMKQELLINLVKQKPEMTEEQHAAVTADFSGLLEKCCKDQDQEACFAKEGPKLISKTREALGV

[34] = biological target: T2, Sex hormone-binding globulin (Homo sapiens) (UniProt P04278); experiment: Relative binding affinity against sex steroid binding protein (SBP)
T2 sequence (whole entry): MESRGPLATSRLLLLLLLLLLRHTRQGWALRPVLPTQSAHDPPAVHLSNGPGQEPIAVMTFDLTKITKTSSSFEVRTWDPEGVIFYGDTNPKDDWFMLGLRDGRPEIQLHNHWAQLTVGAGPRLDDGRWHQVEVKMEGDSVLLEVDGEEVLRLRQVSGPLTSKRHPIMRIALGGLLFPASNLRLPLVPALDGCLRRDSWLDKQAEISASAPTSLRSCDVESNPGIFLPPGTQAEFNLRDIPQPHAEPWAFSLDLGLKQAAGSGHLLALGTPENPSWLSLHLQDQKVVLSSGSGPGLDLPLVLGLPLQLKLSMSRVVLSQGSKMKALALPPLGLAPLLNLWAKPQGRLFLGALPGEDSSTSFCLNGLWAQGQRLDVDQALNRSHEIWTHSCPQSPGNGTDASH

[35] = Tested in vivo for the biodistribution in rat fat after 3 hours following an intravenous dose of 50 microCi of drug in 10%ethanol saline; set-up: species or system Adipose tissue; how it was run: as §2
Rattus norvegicus [36] = experiment: Tested in vivo for the biodistribution in rat uterus/blood at 1 hour after intravenous dose of 50 microCi of drug in 10%ethanol saline; type: ADME, organism-based; how it was run: as §1
[37] = biological target: T3, Estrogen receptor (Rattus norvegicus) (UniProt P06211+Q62986)
[38] = biological target: T3, Estrogen receptor (Rattus norvegicus); remark: listed apart in the source

SMILES: CO[C@H]1C[C@]2(C)[C@@H](O)[C@@H](F)C[C@H]2[C@@H]2CCc3cc(O)ccc3[C@H]21
- Injected (dose/g) (Rattus norvegicus [1]): 3.73%
- Injected (Rattus norvegicus [2]): 47.73%
- Injected (dose/g) (Rattus norvegicus [3]): 25.57%
- Injected (dose/g) (Rattus norvegicus [4]): 4.49%
- Injected (Rattus norvegicus [5]): 0.117%
- Injected (dose/g) (Rattus norvegicus [6]): 0.515%
- Injected (dose/g) (Rattus norvegicus [7]): 0.604%
- Injected (Rattus norvegicus [8]): 1.409%
- Injected (Rattus norvegicus [9]): 2.466%
- Injected (Rattus norvegicus [10]): 0.417%
- Injected (dose/g) (Rattus norvegicus [11]): 0.107%
- Injected (dose/g) (Rattus norvegicus [12]): 0.251%
- Injected (Rattus norvegicus [13]): 0.149%
- Injected (dose/g) (Rattus norvegicus [14]): 0.175%
- Injected (dose/g) (Rattus norvegicus [15]): 0.391%
- Injected (dose/g) (Rattus norvegicus [16]): 0.135%
- Injected (Rattus norvegicus [17]): 4.813%
- Injected (dose/g) (Rattus norvegicus [18]): 6.12%
- Injected (Rattus norvegicus [19]): 0.671%
- Injected (Rattus norvegicus [20]): 43.47%
- Injected (Rattus norvegicus [21]): 0.148%
- Injected (Rattus norvegicus [22]): 0.184%
- Injected (Rattus norvegicus [23]): 0.646%
- Injected (Rattus norvegicus [24]): 0.516%
- Injected (Rattus norvegicus [25]): 0.338%
- Injected (Rattus norvegicus [26]): 0.429%
- Injected (Rattus norvegicus [27]): 0.946%
- Injected (dose/g) (Rattus norvegicus [28]): 0.579%
- Injected (dose/g) (Rattus norvegicus [29]): 0.893%
- Injected (Rattus norvegicus [30]): 1.178%
- Injected (Rattus norvegicus [31]): 1.397%
- logP [32]: 2.35
- relative binding affinity (RBA) [33]: 0.062
- relative binding affinity (RBA) [34]: 0.087
- Injected [35]: 0.402%
- Injected (dose/g) (Rattus norvegicus [36]): 41.7%
- NSB [37]: 0.39
- BSI [38]: 34
